Measurements of several laboratories.
Compare with care: the assays were run in different laboratories.

SMILES	test system	conditions	half-life [h]
O=C(C=Cc1ccccc1)Nc1cc(-c2ccnc(N3CCC(O)CC3)c2)ccn1	female Sprague-Dawley rat, plasma	oral, 50 mg/kg	0.48
COc1ccc2cc3n(c(=O)c2c1OC)CCc1cc2c(cc1-3)OCO2	male Sprague-Dawley rat, blood	oral, 50 mg/kg	1.57
CC1(CN)CCN(c2cnc3c(Sc4ccncc4Cl)n[nH]c3n2)CC1	male Sprague-Dawley rat, plasma	intravenous, 2 mg/kg	0.935
C/C(=N\c1ccc(O)cc1)c1cc2ccccc2n1C	male Sprague-Dawley rat, plasma	intravenous, 5 mg/kg, single dose	~4.5
CC(=Nc1ccc(N=Cc2cnccn2)cc1)N(C)C	male Sprague-Dawley rat, plasma	oral, 200 mg/kg	7.79
N#C[C@@]12C[C@@H]1[C@@H](n1cnc3c(N[C@@H](C4CCC4)C4CC4)nc(I)nc31)[C@H](O)[C@@H]2O	male Wistar rat, plasma	oral, 3 mg/kg	4.3
O=C1CC[C@H](N2Cc3cc(N4CCN(CC5CCN(c6ccc([C@@H]7c8ccc(O)cc8CC[C@@H]7c7ccccc7)cc6)CC5)CC4)ccc3C2=O)C(=O)N1	female Sprague-Dawley rat, plasma	oral, 20 mg/kg, fed	6.38
Nc1ccc(/C=C/C(=O)NCc2cc3cc(-c4ccc(C(=O)N5CCC(F)(F)CC5)cc4)cc(-c4ccc(F)cc4)c3o2)cn1	rat, plasma	oral, 3 mg/kg	4.59
O=c1cc(-c2ccc(O)c(O)c2)oc2cc(O)cc(O)c12	male Sprague-Dawley rat, plasma	oral, 30 mg/kg	2.2
